Measurements from ChEMBL document CHEMBL2331396, “Exploration of 1-(3-chloro-4-(4-oxo-4H-chromen-2-yl)phenyl)-3-phenylurea derivatives as selective dual inhibitors of Raf1 and JNK1 kinases for anti-tumor treatment” (Bioorg Med Chem, 2013).
Values belong to the molecule of their own block, whether it stands above or below them. Active and inactive are the calls of the source. The calls are words filed in the database; no cut-off is given here.

What was measured:
[1] = Cytotoxicity against human HL7702 cells assessed as inhibition rate at 100 uM measured after 48 hrs by MTT assay; type: cell-based, L02; conditions: read-out: INH
How it was run: (§1)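 Normal liver cells were grown in DMEM with 10% FBS plus penicillin/streptomycin at 37 °C, 5% CO₂. They were seeded at 5 × 10⁵ cells/mL and incubated 24 h. Compounds from DMSO stock were added at final 50 or 100 µM (DMSO <1%), in triplicate, for 48 h. MTT was added for 4 h, formazan dissolved in DMSO, A495 read, and inhibition rate calculated.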

[2] = Cytotoxicity against human QSG7701 cells assessed as inhibition rate at 100 uM measured after 48 hrs by MTT assay; type: cell-based; conditions: read-out: INH; how it was run: as §1
[3] = Cytotoxicity against human HL7702 cells assessed as inhibition rate at 50 uM measured after 48 hrs by MTT assay; type: cell-based, L02; conditions: read-out: INH; how it was run: as §1
[4] = Cytotoxicity against human QSG7701 cells assessed as inhibition rate at 50 uM measured after 48 hrs by MTT assay; type: cell-based; conditions: read-out: INH; how it was run: as §1
HCT-116 = experiment: Antiproliferative activity against human HCT116 cells assessed as growth inhibition measured after 48 hrs by MTT assay; type: functional, cell-based; conditions: HCT-116, 48 h
How it was run: (§2)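 Compounds dissolved in DMSO and diluted in medium to final 0.5–50 µM (final DMSO <1%). Cells were grown in DMEM with 10% FBS, penicillin and streptomycin at 37 °C, 5% CO₂. They were seeded at 5 × 10⁵ cells/mL, incubated 24 h, then treated in triplicate per concentration for 48 h. MTT was added for 4 h, formazan dissolved in DMSO, absorbance read at 495 nm, and IC50 derived.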

A549 = experiment: Antiproliferative activity against human A549 cells assessed as growth inhibition measured after 48 hrs by MTT assay; type: functional, cell-based; conditions: A549, 48 h; how it was run: as §2
HepG2 [5] = experiment: Antiproliferative activity against human HepG2 cells assessed as growth inhibition measured after 48 hrs by MTT assay; type: functional, cell-based; conditions: HepG2, 48 h; how it was run: as §2
[6] = biological target: RAF proto-oncogene serine/threonine-protein kinase (Homo sapiens) (UniProt P04049); experiment: Inhibition of Raf1 (unknown origin) at 50 uM
How it was run: (§3)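 Kinase-Glo Plus luminescent assay. Enzyme, substrate, ATP and compound were mixed in 25 mM HEPES pH 7.4 with 10 mM MgCl₂ and incubated 1 h at 30 °C. The reaction was stopped with an equal volume of Kinase-Glo Plus reagent. Luminescence reflects remaining ATP, inversely related to kinase activity, and is reported as percent inhibition at a single concentration.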

HepG2 [7] = experiment: Cell cycle arrest in human HepG2 cells assessed as cells at G2+M phase at 10 uM measured after 48 hrs by flow cytometric analysis; type: functional
HepG2 [8] = experiment: Cell cycle arrest in human HepG2 cells assessed as cells at S phase at 10 uM measured after 48 hrs by flow cytometric analysis; type: functional
HepG2 [9] = experiment: Cell cycle arrest in human HepG2 cells assessed as cells at G0/G1 phase at 10 uM measured after 48 hrs by flow cytometric analysis; type: functional
HepG2 [10] = experiment: Cell cycle arrest in human HepG2 cells assessed as cells at G2+M phase at 10 uM measured after 36 hrs by flow cytometric analysis; type: functional
HepG2 [11] = experiment: Cell cycle arrest in human HepG2 cells assessed as cells at S phase at 10 uM measured after 36 hrs by flow cytometric analysis; type: functional
HepG2 [12] = experiment: Cell cycle arrest in human HepG2 cells assessed as cells at G0/G1 phase at 10 uM measured after 36 hrs by flow cytometric analysis; type: functional
HepG2 [13] = experiment: Cell cycle arrest in human HepG2 cells assessed as cells at G2+M phase at 10 uM measured after 24 hrs by flow cytometric analysis; type: functional
HepG2 [14] = experiment: Cell cycle arrest in human HepG2 cells assessed as cells at S phase at 10 uM measured after 24 hrs by flow cytometric analysis; type: functional
HepG2 [15] = experiment: Cell cycle arrest in human HepG2 cells assessed as cells at G0/G1 phase at 10 uM measured after 24 hrs by flow cytometric analysis; type: functional
HepG2 [16] = experiment: Cell cycle arrest in human HepG2 cells assessed as cells at G2+M phase at 10 uM measured after 12 hrs by flow cytometric analysis; type: functional
HepG2 [17] = experiment: Cell cycle arrest in human HepG2 cells assessed as cells at S phase at 10 uM measured after 12 hrs by flow cytometric analysis; type: functional
HepG2 [18] = experiment: Cell cycle arrest in human HepG2 cells assessed as cells at G0/G1 phase at 10 uM measured after 12 hrs by flow cytometric analysis; type: functional
HepG2 [19] = experiment: Induction of human HepG2 cells assessed as early apoptotic cells at 10 uM measured after 48 hrs by Annexin VFITC/PI assay; type: functional
HepG2 [20] = experiment: Induction of human HepG2 cells assessed as early apoptotic cells at 10 uM measured after 24 hrs by Annexin VFITC/PI assay; type: functional
HepG2 [21] = experiment: Induction of human HepG2 cells assessed as early apoptotic cells at 10 uM measured after 36 hrs by Annexin VFITC/PI assay; type: functional
HepG2 [22] = experiment: Induction of human HepG2 cells assessed as early apoptotic cells at 10 uM measured after 12 hrs by Annexin VFITC/PI assay; type: functional
HepG2 [23] = experiment: Induction of human HepG2 cells assessed as late apoptotic cells at 10 uM measured after 48 hrs by Annexin VFITC/PI assay; type: functional
HepG2 [24] = experiment: Induction of human HepG2 cells assessed as late apoptotic cells at 10 uM measured after 36 hrs by Annexin VFITC/PI assay; type: functional
HepG2 [25] = experiment: Induction of human HepG2 cells assessed as late apoptotic cells at 10 uM measured after 24 hrs by Annexin VFITC/PI assay; type: functional
HepG2 [26] = experiment: Induction of human HepG2 cells assessed as late apoptotic cells at 10 uM measured after 12 hrs by Annexin VFITC/PI assay; type: functional
[27] = biological target: Mitogen-activated protein kinase 8 (Homo sapiens) (UniProt P45983); experiment: Inhibition of JNK1 in human HepG2 cells assessed as inhibition of methyl methane sulfonate-induced c-Jun phosphorylation at 100 uM measured after 2 hrs by Western blot analysis; type: cell-based
How it was run: (§4)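 Cells were lysed on ice for 50 min in HEPES pH 7.9/KCl/EDTA/NP-40 buffer with Na₃VO₄, NaF and protease inhibitors. Protein was quantified by Coomassie, run on 15% SDS-PAGE and transferred to PVDF. Membranes were blocked in 5% milk for 2 h and probed with total/phospho ERK1/2 or c-Jun antibodies for 2 h at room temperature. Detection was by HRP secondary antibody and chemiluminescence.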

[28] = biological target: Mitogen-activated protein kinase 8 (Homo sapiens) (UniProt P45983); experiment: Inhibition of JNK1 in human HepG2 cells assessed as c-Jun phosphorylation at 10 uM measured after 2 hrs by Western blot analysis; type: cell-based; how it was run: as §4
[29] = biological target: RAF proto-oncogene serine/threonine-protein kinase (Homo sapiens) (UniProt P04049); experiment: Inhibition of Raf1 in human HepG2 cells assessed as ERK1/2 phosphorylation at 10 uM measured after 2 hrs by Western blot analysis; type: cell-based; conditions: in the assay text read “4 hrs” for “2 hrs”; how it was run: as §4
[30] = biological target: Mitogen-activated protein kinase 3 (Homo sapiens) (UniProt P27361); experiment: Inhibition of ERK1 (unknown origin) at 50 uM
How it was run: (§5)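 Luminescent Kinase-Glo Plus assay. Enzyme, substrate, ATP and compound were mixed in pH 7.4 buffer containing 25 mM HEPES and 10 mM MgCl2, then incubated at 30 °C for 1 h. An equal volume of Kinase-Glo Plus reagent stopped the reaction before luminescence was read. Signal tracks remaining ATP and runs inversely to kinase activity; results are given as percent inhibition.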

[31] = biological target: Mitogen-activated protein kinase 8 (Homo sapiens) (UniProt P45983); experiment: Inhibition of JNK1 (unknown origin) at 50 uM; how it was run: as §5
[32] = biological target: Mitogen-activated protein kinase 14 (Homo sapiens) (UniProt Q16539); experiment: Inhibition of p38-alpha (unknown origin) at 50 uM; how it was run: as §3
[33] = biological target: Mitogen-activated protein kinase 1 (Homo sapiens) (UniProt P28482); conditions: at 50 µM
Mitogen-activated protein kinase 1 (Homo sapiens), sequence (P28482 whole entry): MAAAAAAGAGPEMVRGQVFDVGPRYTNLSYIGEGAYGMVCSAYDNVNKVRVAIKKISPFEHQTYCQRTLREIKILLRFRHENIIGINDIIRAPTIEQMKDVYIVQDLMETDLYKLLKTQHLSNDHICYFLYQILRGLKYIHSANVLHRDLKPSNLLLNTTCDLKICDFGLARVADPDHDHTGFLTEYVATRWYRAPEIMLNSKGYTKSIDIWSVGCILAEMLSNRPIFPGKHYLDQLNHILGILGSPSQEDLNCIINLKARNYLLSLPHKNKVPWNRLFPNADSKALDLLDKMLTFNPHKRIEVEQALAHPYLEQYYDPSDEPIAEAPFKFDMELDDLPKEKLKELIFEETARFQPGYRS

Mitogen-activated protein kinase 8 (Homo sapiens), sequence (P45983 whole entry): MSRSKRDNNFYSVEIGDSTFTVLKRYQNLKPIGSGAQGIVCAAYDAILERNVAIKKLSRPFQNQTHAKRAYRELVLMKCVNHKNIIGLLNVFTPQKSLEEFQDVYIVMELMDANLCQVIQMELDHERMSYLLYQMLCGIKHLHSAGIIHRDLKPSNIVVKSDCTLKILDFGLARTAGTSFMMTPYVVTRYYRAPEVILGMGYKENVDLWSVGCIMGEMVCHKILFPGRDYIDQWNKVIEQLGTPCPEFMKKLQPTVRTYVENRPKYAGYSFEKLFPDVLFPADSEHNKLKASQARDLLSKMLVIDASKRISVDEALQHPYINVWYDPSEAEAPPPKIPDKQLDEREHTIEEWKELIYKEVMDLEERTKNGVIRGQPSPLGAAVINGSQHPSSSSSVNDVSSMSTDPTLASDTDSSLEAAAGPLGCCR
RAF proto-oncogene serine/threonine-protein kinase (Homo sapiens), sequence (P04049 whole entry): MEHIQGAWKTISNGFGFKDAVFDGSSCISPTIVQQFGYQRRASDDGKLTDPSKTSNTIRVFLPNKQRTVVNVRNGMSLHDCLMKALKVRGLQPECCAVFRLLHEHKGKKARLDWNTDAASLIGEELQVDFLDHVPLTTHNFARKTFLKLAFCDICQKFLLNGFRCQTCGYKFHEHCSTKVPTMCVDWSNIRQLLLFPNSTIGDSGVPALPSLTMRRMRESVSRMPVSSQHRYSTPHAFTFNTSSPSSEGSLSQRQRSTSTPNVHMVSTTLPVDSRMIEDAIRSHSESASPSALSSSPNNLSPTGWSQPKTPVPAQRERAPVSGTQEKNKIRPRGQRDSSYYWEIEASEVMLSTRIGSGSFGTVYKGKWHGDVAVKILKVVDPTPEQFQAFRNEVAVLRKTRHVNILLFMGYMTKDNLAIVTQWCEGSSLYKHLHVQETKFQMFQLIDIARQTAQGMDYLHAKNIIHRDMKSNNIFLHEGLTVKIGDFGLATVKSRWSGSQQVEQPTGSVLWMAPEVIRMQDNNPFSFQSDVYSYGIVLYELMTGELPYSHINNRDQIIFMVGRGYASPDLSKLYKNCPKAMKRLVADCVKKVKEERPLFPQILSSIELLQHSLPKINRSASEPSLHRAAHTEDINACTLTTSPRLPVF
Mitogen-activated protein kinase 14 (Homo sapiens), sequence (Q16539 whole entry): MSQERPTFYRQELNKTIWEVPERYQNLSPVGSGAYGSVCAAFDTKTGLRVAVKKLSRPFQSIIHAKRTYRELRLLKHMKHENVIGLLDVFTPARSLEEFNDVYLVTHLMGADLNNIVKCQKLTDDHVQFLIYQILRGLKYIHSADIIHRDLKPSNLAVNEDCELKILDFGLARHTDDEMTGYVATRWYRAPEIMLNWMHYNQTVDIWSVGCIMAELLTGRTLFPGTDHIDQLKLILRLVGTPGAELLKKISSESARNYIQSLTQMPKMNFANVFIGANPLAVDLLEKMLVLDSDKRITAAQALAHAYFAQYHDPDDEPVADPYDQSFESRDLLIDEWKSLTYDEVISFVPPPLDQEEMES
Mitogen-activated protein kinase 3 (Homo sapiens), sequence (P27361 whole entry): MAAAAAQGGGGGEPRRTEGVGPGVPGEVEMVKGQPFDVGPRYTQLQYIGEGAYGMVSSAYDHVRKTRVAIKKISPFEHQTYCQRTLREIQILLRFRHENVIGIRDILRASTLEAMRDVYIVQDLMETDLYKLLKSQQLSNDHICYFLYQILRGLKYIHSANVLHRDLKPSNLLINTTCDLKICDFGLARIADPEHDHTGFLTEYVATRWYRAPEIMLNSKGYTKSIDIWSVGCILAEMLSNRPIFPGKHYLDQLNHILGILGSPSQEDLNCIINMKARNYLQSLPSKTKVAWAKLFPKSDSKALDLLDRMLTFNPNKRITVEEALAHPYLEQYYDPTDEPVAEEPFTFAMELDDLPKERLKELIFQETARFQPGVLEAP

IC50 (HCT-116): 8.6 µM | IC50 (A549): 15.6 µM | IC50 (HepG2 [5]): 9.9 µM
Compound: COc1ccc2oc(-c3ccc(NC(=O)Nc4ccc(Cl)c(Cl)c4)cc3Cl)cc(=O)c2c1
cytotoxicity at 48 h, 100 µM [1]: 77.9% | cytotoxicity at 48 h, 100 µM [2]: 42.5% | cytotoxicity at 48 h, 50 µM [3]: 66.4% | cytotoxicity at 48 h, 50 µM [4]: 13.2%

IC50 (HCT-116): 27.9 µM | IC50 (A549): > 50 µM | IC50 (HepG2 [5]): 30.7 µM
Compound: CCc1ccc2oc(-c3ccc(NC(=O)Nc4cccc(Cl)c4)cc3Cl)cc(=O)c2c1
cytotoxicity at 48 h, 100 µM [1]: 37.2% | cytotoxicity at 48 h, 100 µM [2]: 18% | cytotoxicity at 48 h, 50 µM [3]: 9.4% | cytotoxicity at 48 h, 50 µM [4]: 12.6%

IC50 (HCT-116): 9.6 µM | IC50 (A549): 11 µM | IC50 (HepG2 [5]): 26.3 µM
Compound: COc1ccc2oc(-c3ccc(NC(=O)Nc4cccc(Cl)c4)cc3Cl)cc(=O)c2c1
cytotoxicity at 48 h, 100 µM [1]: 40.6% | cytotoxicity at 48 h, 100 µM [2]: 30.1% | cytotoxicity at 48 h, 50 µM [3]: 35.7% | cytotoxicity at 48 h, 50 µM [4]: 15.9%

IC50 (HCT-116): 2.3 µM | IC50 (A549): 4.5 µM | IC50 (HepG2 [5]): 5 µM | inhibition [6]: 101%
Compound: CNC(=O)c1cc(Oc2ccc(NC(=O)Nc3ccc(Cl)c(C(F)(F)F)c3)cc2)ccn1 [SORAFENIB]
cytotoxicity at 48 h, 100 µM [1]: 20.2% | cytotoxicity at 48 h, 100 µM [2]: 23.2% | cytotoxicity at 48 h, 50 µM [3]: 5.3% | cytotoxicity at 48 h, 50 µM [4]: 4.2%

IC50 (HCT-116): 28.7 µM | IC50 (A549): > 50 µM | IC50 (HepG2 [5]): 8.3 µM | inhibition [27]: Active | inhibition [28]: inactive | inhibition [29]: Active | inhibition [30]: inactive | inhibition [6]: 65.6% | inhibition [31]: 67.4% | inhibition [32]: 13.5% | inhibition [33]: inactive
Compound: CCc1ccc2oc(-c3ccc(NC(=O)Nc4ccc(Cl)cc4)cc3Cl)cc(=O)c2c1
Activity (HepG2 [7]): 13.43% | Activity (HepG2 [8]): 20.57% | Activity (HepG2 [9]): 52.83% | Activity (HepG2 [10]): 9.14% | Activity (HepG2 [11]): 24.69% | Activity (HepG2 [12]): 52.83% | Activity (HepG2 [13]): 9.38% | Activity (HepG2 [14]): 21.77% | Activity (HepG2 [15]): 62.29% | Activity (HepG2 [16]): 8.81% | Activity (HepG2 [17]): 19.92% | Activity (HepG2 [18]): 69.43% | Activity (HepG2 [19]): 0.55% | Activity (HepG2 [20]): 0.44% | Activity (HepG2 [21]): 0.46% | Activity (HepG2 [22]): 0.27% | Activity (HepG2 [23]): 1.28% | Activity (HepG2 [24]): 1.37% | Activity (HepG2 [25]): 1.2% | Activity (HepG2 [26]): 1.22% | cytotoxicity at 48 h, 100 µM [1]: 28.3% | cytotoxicity at 48 h, 100 µM [2]: 31.8% | cytotoxicity at 48 h, 50 µM [3]: 18.7% | cytotoxicity at 48 h, 50 µM [4]: 23.7%

IC50 (HCT-116): 25.9 µM | IC50 (A549): 16.8 µM | IC50 (HepG2 [5]): 12.2 µM
Compound: O=C(Nc1cccc(Cl)c1)Nc1ccc(-c2cc(=O)c3ccc(O)cc3o2)c(Cl)c1
cytotoxicity at 48 h, 100 µM [1]: 83.8% | cytotoxicity at 48 h, 100 µM [2]: 43.2% | cytotoxicity at 48 h, 50 µM [3]: 80.2% | cytotoxicity at 48 h, 50 µM [4]: 34.6%

IC50 (HCT-116): 24.2 µM | IC50 (A549): > 50 µM | IC50 (HepG2 [5]): 31.7 µM
Compound: O=C(Nc1cccc(Cl)c1)Nc1ccc(-c2cc(=O)c3cc(F)ccc3o2)c(Cl)c1
cytotoxicity at 48 h, 100 µM [1]: 54.2% | cytotoxicity at 48 h, 100 µM [2]: 57.7% | cytotoxicity at 48 h, 50 µM [3]: 20.1% | cytotoxicity at 48 h, 50 µM [4]: 26.8%
